The record followed here is ChEMBL document CHEMBL1137002, “Synthesis and electrochemistry of 2-ethenyl and 2-ethanyl derivatives of 5-nitroimidazole and antimicrobial activity against Giardia lamblia” (J Med Chem, 2009).

The subject of series [1] is Giardia intestinalis. Description: Antigiardial activity against Giardia lamblia GS/M trophozoites infected in C57BL/6 mouse assessed as reduction in live trophozoite number in small intestine at 2 mg/kg, po administered as 5 doses for 3 days. The format is functional, organism-based. On the set-up: dose 2 mg/kg. The following applies: Giardia duodenalis. An outline of the steps: (§1)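 Adult C57BL/6 mice infected orally with G. lamblia GS/M trophozoites; from 2 days post-infection, five oral gavage doses over 3 days (10 or 2 mg/kg), with controls given methylcellulose/PBS vehicle. Day 5: whole small intestine opened, placed in PBS on ice 10 min, shaken, and live trophozoites counted by hemocytometer under phase contrast. Mean ± SE of 3–7 animals; t test versus vehicle controls, p < 0.05.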

A short description of series [2]: Therapeutic index, ratio of IC50 for human HeLa cells to EC50 for Giardia lamblia trophozoites isolates. The format is cell-based. The following applies: read-out: Ratio IC50/EC50.
In series [3] the test system is Giardia intestinalis. Description: Antigiardial activity against metronidazole-sensitive Giardia lamblia isolate 713 trophozoite after 2 days by bactiter-glo viability assay. The format is functional, organism-based. The note with it: Giardia duodenalis, isolate 713, 48 h. An outline of the steps: (§2)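 Trophozoites from mid-log cultures in TYI-S-33 with 10% bovine serum and 1 mg/mL bovine bile, grown anaerobically. Mz-resistant lines kept on 50 μM Mz but grown without it for 2–3 days beforehand. 1000–2000 cells/well, 1:3 serial dilutions, final 20 μM to 0.4 nM. 2 days at 37 °C anaerobically. ATP luminescence read-out. EC50 taken by graphic extrapolation of concentration–response curves. Mean ± SE of three experiments.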

Series [4] deals with Giardia intestinalis. Description: Antigiardial activity against Giardia lamblia trophozoites isolates after 2 days by bactiter-glo viability assay. Format: functional, organism-based. The following applies: Giardia duodenalis, 48 h.
Series [5] has as its system Giardia intestinalis. In words: Antigiardial activity against Giardia lamblia GS/M trophozoites infected in C57BL/6 mouse assessed as parasite eradication in small intestine at 10 mg/kg, po administered as 5 doses for 3 days. Also noted: dose 10 mg/kg. The format is functional, organism-based. The note with it: Giardia duodenalis. An outline of the steps:
as §1

Series [6] deals with Giardia intestinalis. Description: Antigiardial activity against metronidazole-sensitive Giardia lamblia isolate 106 trophozoite after 2 days by bactiter-glo viability assay. The note with it: Giardia duodenalis, isolate 106, 48 h. The format is functional, organism-based. In short, it runs like this:
as §2

The test system of series [7] is Giardia intestinalis. Description: Antigiardial activity against metronidazole-resistant Giardia lamblia isolate 713 trophozoite after 2 days by bactiter-glo viability assay. The following applies: Giardia duodenalis, isolate 713, 48 h. The format is functional, organism-based. An outline of the steps: as §2
Series [8] has as its system HeLa. Description: Cytotoxicity against human HeLa cells after 2 days by Alamar blue assay. Format: cell-based. The following applies: 48 h.
Series [9] deals with Mus musculus. In words: Toxicity in C57BL/6 mouse at 10 mg/kg, po after 3 days. Format: organism-based. Also noted: dose 10 mg/kg, route oral. The note with it: in vivo, 72 h. In short, it runs like this:
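G. lamblia GS/M-infected adult C57BL/6 mice were watched for clinically observable untoward effects across the 3-day treatment period, which consisted of five oral gavage doses at 10 mg/kg in methylcellulose/PBS given from day 2 after infection.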

Series [10] has as its system Giardia intestinalis. In words: Antigiardial activity against Giardia lamblia GS/M trophozoites infected in C57BL/6 mouse assessed as reduction in live trophozoite number in small intestine at 10 mg/kg, po administered as 5 doses for 3 days relative to control. The format is functional. The following applies: for Activity: Giardia duodenalis. An outline of the steps:
as §1

For series [11], the system named is Giardia intestinalis. In words: Antigiardial activity against metronidazole-resistant Giardia lamblia isolate 106 trophozoite after 2 days by bactiter-glo viability assay. Format: functional, organism-based. The note with it: Giardia duodenalis, isolate 106, 48 h. An outline of the steps: as §2

Calls of active or inactive are those of the source. The rule behind the calls is not given here.

Consider `Cn1c([N+](=O)[O-])cnc1/C=C/c1cccc(F)c1`, for which the outcome in [1], in series [5] and in [10] was Active. In addition, the selectivity ratio in series [2] was > 2460. Besides, the EC50 in series [3] was 123 nM; in series [4] (read-out: pEC50 (converted)), 40.7 nM; in series [6] it was 93.3 nM; in [7], 25.7 nM; in series [11] it was 30.9 nM. The half-maximal inhibitory concentration (IC50) (commonly the point on the concentration scale where inhibition reaches its midpoint) in [8] is > 100 µM. Also, in [9], the Activity result is “Non-toxic”.
Consider `Cc1ncc([N+](=O)[O-])n1CCO` [METRONIDAZOLE], for which the outcome in series [1] and in [5] was inactive. The EC50 in series [3] is 44700 nM; in [4] (read-out: EC50) it was 2630 nM; in series [6] it was 25700 nM; in series [7] it was 1480 nM; in series [11], 3980 nM. Further, the “fold change (FC)” value in [10] came out at 1000.
As to `Cn1ccnc1/C=C/c1ncc([N+](=O)[O-])n1C`, the result in [1], in series [5] and in series [10] was Active. For the same compound, the selectivity ratio in series [2] is 1200. For the same compound, the EC50 was 1170 nM in [3]; 75.9 nM in series [4] (read-out: pEC50 (converted)); 251 nM in series [6]; 51.3 nM in series [7]; 87.1 nM in series [11]. This compound had an IC50 in series [8] of 91.2 µM. Further, in series [9], the Activity entry is listed as “Non-toxic”.
